In ChEMBL document CHEMBL5653631, “A Potent and Selective ULK1 Inhibitor Suppresses Autophagy and Sensitizes Cancer Cells to Nutrient Stress” (iScience, 2018):

Tests used:
[1] = biological target: RAC-alpha serine/threonine-protein kinase (Homo sapiens) (UniProt P31749); assay: Inhibition of human recombinant AKT1 at 40 nM in presence of ATP by radiometric assay relative to control
Method in brief: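 Panel of 327 recombinant human kinases in radiometric activity assays, each screened in duplicate at a single inhibitor concentration; percent activity remaining relative to vehicle control, percent inhibition taken as 100 minus activity remaining.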

[2] = biological target: Calcium/calmodulin-dependent protein kinase type 1 (Homo sapiens) (UniProt Q14012); assay: Inhibition of human recombinant CaMK1a at 40 nM in presence of ATP by radiometric assay relative to control
Chain of Calcium/calmodulin-dependent protein kinase type 1 (Homo sapiens) (Q14012 whole entry, looked up): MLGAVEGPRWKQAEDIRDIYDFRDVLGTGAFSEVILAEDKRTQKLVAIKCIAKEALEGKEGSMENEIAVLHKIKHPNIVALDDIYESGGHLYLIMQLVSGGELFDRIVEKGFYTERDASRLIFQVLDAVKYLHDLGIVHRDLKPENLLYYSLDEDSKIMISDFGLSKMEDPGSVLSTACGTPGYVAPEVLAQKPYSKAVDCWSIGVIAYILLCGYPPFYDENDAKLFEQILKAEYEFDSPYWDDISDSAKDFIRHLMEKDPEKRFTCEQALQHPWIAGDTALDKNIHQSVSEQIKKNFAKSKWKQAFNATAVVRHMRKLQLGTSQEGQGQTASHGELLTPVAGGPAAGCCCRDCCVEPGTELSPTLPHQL

[3] = biological target: T1, Muscle, skeletal receptor tyrosine-protein kinase (Homo sapiens) (UniProt O15146); assay: Inhibition of human recombinant MUSK at 40 nM in presence of ATP by radiometric assay relative to control
T1 sequence (whole entry): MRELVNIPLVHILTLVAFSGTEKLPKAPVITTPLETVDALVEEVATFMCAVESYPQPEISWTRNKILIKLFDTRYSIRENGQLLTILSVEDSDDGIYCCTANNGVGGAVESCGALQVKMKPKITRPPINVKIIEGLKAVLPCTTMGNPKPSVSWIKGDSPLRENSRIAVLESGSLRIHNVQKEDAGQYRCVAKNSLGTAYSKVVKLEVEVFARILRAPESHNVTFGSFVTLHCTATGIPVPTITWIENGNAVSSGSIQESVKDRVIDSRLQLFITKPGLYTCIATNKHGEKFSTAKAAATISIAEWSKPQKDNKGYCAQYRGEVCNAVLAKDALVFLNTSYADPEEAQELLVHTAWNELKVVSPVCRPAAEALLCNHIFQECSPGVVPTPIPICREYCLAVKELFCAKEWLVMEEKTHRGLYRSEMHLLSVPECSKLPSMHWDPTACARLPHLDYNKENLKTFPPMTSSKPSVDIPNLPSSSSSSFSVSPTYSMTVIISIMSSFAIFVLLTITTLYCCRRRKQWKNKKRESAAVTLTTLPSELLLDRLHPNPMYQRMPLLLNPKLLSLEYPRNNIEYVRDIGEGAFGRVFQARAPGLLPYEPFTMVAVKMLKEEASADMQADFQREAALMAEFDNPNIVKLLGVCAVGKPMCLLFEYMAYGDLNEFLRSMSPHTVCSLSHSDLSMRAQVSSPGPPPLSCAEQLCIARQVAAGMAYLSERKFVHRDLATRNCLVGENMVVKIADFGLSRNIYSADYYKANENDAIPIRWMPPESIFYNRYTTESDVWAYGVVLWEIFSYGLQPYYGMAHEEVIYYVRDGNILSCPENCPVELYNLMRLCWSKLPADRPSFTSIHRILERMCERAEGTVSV

[4] = biological target: T2, Activin receptor type-1 (Homo sapiens) (UniProt Q04771); assay: Inhibition of human recombinant ALK2 at 40 nM related to control ULK1
T2 sequence (whole entry): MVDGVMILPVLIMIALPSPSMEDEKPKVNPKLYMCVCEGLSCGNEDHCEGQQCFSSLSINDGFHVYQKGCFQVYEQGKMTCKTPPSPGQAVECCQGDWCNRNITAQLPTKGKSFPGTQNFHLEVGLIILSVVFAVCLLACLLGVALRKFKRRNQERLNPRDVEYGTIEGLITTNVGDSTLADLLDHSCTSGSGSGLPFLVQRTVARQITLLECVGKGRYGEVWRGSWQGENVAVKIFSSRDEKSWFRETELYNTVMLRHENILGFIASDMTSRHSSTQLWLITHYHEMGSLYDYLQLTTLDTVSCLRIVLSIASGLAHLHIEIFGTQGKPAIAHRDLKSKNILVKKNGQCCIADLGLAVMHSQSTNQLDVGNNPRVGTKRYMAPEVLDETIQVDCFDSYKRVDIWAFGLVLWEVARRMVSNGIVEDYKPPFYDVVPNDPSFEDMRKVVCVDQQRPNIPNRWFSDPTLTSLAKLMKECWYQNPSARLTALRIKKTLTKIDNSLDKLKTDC
Method in brief: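 Radiometric activity assays in a panel of 327 human recombinant kinases, each run in duplicate at one inhibitor concentration. Activity remaining is expressed as percent of vehicle control, and percent inhibition is calculated as 100% minus percent activity remaining.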

[5] = biological target: Serine/threonine-protein kinase N2 (Homo sapiens) (UniProt Q16513); assay: Inhibition of human recombinant PKN2 at 40 nM related to control ULK1
Chain of Serine/threonine-protein kinase N2 (Homo sapiens) (Q16513 whole entry, looked up): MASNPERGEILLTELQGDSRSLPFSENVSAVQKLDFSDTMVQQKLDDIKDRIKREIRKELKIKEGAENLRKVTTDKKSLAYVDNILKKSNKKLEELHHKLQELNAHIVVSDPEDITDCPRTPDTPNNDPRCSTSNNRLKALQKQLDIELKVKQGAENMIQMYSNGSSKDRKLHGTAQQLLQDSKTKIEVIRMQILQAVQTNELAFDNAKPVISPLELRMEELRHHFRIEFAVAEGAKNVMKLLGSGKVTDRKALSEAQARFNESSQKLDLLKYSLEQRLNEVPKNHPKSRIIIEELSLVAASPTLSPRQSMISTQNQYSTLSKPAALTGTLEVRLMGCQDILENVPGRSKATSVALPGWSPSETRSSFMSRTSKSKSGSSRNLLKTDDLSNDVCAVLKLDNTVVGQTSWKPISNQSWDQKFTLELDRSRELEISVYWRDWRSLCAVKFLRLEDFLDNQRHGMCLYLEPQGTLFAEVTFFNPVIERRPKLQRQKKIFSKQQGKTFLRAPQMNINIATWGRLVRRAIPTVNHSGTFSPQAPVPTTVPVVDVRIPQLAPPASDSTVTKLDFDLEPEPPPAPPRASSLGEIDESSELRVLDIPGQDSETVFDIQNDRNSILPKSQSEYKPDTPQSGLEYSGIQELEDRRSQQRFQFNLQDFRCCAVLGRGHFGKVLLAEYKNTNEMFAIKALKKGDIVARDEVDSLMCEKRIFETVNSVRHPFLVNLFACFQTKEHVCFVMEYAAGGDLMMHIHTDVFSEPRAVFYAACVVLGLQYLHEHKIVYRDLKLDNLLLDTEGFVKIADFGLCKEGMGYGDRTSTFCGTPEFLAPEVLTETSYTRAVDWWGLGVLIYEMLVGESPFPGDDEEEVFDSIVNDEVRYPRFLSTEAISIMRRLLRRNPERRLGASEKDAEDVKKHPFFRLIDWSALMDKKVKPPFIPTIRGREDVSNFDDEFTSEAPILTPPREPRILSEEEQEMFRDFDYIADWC

Homo sapiens = species: Homo sapiens; assay: Inhibition of human recombinant CK1d at 15 nM in presence of ATP by radiometric assay relative to control
[6] = biological target: T3, Ephrin type-A receptor 1 (Homo sapiens) (UniProt P21709); assay: Inhibition of human recombinant EphA1 at 500 nM related to control ULK1
T3 sequence (whole entry): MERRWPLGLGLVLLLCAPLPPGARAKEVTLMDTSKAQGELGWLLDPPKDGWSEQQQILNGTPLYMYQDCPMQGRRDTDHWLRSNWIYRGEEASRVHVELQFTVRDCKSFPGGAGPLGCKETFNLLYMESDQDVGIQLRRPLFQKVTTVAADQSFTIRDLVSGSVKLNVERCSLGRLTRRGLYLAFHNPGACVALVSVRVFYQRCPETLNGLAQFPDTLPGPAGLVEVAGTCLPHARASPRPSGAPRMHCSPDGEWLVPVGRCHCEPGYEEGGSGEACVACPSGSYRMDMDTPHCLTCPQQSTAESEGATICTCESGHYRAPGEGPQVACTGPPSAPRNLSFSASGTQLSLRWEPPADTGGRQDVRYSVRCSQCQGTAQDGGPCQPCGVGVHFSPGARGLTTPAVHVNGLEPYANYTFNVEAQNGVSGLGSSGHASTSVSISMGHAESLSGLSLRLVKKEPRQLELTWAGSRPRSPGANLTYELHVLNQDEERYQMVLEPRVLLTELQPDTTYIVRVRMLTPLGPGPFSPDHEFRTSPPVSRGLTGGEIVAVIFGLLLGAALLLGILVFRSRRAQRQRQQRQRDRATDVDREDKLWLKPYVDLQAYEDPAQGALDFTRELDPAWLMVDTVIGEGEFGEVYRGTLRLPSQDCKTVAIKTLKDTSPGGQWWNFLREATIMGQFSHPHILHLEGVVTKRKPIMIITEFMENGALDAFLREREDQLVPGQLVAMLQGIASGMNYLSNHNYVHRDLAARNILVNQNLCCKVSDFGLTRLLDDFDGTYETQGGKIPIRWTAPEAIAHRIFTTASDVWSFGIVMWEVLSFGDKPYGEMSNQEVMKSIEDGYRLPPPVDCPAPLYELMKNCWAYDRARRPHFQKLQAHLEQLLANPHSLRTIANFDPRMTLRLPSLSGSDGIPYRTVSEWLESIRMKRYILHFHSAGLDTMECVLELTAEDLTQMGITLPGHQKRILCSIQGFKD

Chain of RAC-alpha serine/threonine-protein kinase (Homo sapiens) (P31749 whole entry): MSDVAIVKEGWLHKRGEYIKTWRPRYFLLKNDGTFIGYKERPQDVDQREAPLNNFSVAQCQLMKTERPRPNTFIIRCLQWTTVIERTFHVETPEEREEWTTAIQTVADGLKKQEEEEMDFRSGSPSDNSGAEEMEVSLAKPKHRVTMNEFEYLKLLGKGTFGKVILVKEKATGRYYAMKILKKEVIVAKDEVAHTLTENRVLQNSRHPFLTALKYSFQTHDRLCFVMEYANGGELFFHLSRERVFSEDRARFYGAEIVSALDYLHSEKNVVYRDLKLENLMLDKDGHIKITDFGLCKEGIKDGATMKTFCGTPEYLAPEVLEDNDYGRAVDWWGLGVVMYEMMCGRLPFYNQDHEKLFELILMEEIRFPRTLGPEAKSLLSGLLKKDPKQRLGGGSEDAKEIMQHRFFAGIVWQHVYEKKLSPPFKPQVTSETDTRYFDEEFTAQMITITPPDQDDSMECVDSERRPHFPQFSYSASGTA

O=C(N[C@@H](C1CC1)C(F)(F)F)c1cc(-c2cnn3cc(-c4ccc(F)cc4)cnc23)cs1 gave an inhibition [1] of 0%, an inhibition [2] of 0% and an inhibition [3] of 13%. The fold change (FC) [4] was 0.77 and the fold change (FC) [5] was 0.
Compound CC(C)[C@H](NC(=O)c1cc(-c2cnn3cc(-c4ccc(OCCN5CCCCC5)cc4)cnc23)cs1)C(F)(F)F has an inhibition (Homo sapiens) of 3%.
CNC(=O)c1ccccc1Oc1nc(Nc2cc(OC)c(OC)c(OC)c2)ncc1Br was tested, and the fold change (FC) [6] was 0.18.
